# Measured values: ChEMBL document CHEMBL1138502, “Discovery and biological evaluation of novel cyanoguanidine P2X(7) antagonists with analgesic activity in a rat model of neuropathic pain” (J Med Chem, 2009)
# What was measured:
# [1] = target: T1, P2X purinoceptor 7 (Rattus norvegicus, UniProt Q64663); experiment: Antagonist activity at rat cloned P2X7 receptor expressed in HEK293 cells assessed as inhibition of calcium flux by FLIPR assay; format: functional, cell-based
# T1 sequence (Q64663 whole entry): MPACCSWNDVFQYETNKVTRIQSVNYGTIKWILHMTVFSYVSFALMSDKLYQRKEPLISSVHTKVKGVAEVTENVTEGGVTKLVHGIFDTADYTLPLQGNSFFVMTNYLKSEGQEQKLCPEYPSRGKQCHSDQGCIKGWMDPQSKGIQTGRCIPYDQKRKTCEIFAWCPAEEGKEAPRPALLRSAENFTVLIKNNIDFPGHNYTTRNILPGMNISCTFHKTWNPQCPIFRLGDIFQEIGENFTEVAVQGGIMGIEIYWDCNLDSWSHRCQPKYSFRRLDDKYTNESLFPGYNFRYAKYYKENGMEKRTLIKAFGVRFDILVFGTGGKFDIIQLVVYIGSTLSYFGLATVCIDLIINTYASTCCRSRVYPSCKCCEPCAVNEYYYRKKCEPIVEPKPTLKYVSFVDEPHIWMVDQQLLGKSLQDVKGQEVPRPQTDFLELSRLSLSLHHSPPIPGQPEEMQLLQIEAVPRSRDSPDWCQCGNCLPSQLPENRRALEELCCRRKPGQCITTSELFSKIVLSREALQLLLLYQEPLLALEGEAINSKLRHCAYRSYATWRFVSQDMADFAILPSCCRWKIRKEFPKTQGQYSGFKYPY
# Summary of the method: (§1)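 Calcium influx read on a fluorometric imaging plate reader with Fluo-4 as the calcium-sensing dye. The P2X7 agonist was benzoylbenzoic ATP (BzATP). pIC50 values are the mean of two experiments unless otherwise indicated; some values are the mean of more than two experiments, with standard deviation shown.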
# [2] = target: T2, P2X purinoceptor 7 (Homo sapiens, UniProt Q99572); experiment: Antagonist activity at human cloned P2X7 receptor expressed in HEK293 cells assessed as inhibition of calcium flux by FLIPR assay; format: functional, cell-based; summary of the method: as §1
# T2 sequence (Q99572 whole entry): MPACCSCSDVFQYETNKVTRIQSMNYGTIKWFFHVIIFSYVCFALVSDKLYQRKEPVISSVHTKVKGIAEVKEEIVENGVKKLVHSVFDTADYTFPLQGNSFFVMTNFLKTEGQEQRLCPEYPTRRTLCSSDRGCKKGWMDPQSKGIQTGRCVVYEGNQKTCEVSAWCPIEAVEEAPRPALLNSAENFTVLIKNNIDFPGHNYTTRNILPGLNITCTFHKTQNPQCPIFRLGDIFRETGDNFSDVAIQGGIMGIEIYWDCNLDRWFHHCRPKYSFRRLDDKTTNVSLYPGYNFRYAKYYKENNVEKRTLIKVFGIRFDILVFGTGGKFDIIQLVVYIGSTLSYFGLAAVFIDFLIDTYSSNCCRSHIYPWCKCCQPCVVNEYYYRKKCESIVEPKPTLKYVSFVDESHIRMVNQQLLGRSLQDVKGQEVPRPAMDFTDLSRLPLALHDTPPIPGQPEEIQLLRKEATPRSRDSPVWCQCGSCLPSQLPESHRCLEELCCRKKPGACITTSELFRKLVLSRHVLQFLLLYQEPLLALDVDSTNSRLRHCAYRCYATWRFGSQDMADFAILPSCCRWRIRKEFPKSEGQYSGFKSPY
Compound,IC50 [1],IC50 [2]
COc1ccc(CC(=O)NC(N/C(=N/C#N)Nc2cccc3cnccc23)C(C)(C)C)cc1OC (configuration not stated),31.6 nM,251 nM
COc1ccc(CC(=O)NC(NC(=S)Nc2ccccc2C)C(Cl)(Cl)Cl)cc1OC (configuration not stated),50.1 nM,100 nM
COc1ccc(CC(=O)NC(N=C(NC#N)Nc2ccccc2F)C(C)(C)C)cc1OC (configuration not stated),12.6 nM,200 nM
COc1cc(CC(=O)NC(N/C(=N/C#N)Nc2ccccc2C)C(C)(C)C)cc(OC)c1 (configuration not stated),63.1 nM,251 nM
O=C(CC12CC3CC(CC(C3)C1)C2)Nc1ccc2[nH]ncc2c1,501 nM,158 nM
COc1ccc(CC(=O)NC(N/C(=N/C#N)Nc2c(F)cccc2F)C(C)(C)C)cc1OC (configuration not stated),31.6 nM,200 nM
CC(C)(C)C(NC(=O)Cc1ccc(C#N)cc1)N/C(=N/C#N)Nc1cccc2ncccc12 (configuration not stated),6.31 nM,39.8 nM
COc1ccc(CC(=O)NC(NC(=NC#N)Nc2cccnc2OC)C(C)(C)C)cc1OC (configuration not stated),39.8 nM,100 nM
COc1ccc(CC(=O)NC(N=C(NC#N)Nc2ccc(C)cc2)C(C)(C)C)cc1OC (configuration not stated),20 nM,2000 nM
COc1ccc(CCC(=O)NC(N=C(NC#N)Nc2ccccc2C)C(C)(C)C)cc1OC (configuration not stated),316 nM,200 nM
COc1ncccc1NC(=NC#N)NC(NC(=O)c1ccc(Cl)cc1)C(C)(Cl)Cl (configuration not stated),50.1 nM,63.1 nM
COc1ccc(CC(=O)NC(NC(=NC#N)Nc2c(F)cc(F)cc2F)C(C)(C)C)cc1OC (configuration not stated),31.6 nM,100 nM
COc1ccc(NC(=NC#N)NC(NC(=O)c2ccc(Cl)cc2)C(C)(Cl)Cl)c(OC)n1 (configuration not stated),10 nM,50.1 nM
COc1ccc(CC(=O)NC(N=C(NC#N)Nc2cccc(F)c2)C(C)(C)C)cc1OC (configuration not stated),79.4 nM,3160 nM
CSc1ccc(CC(=O)NC(N=C(NC#N)Nc2cccnc2C)C(C)(C)C)cc1 (configuration not stated),31.6 nM,20 nM
COc1cc(OC)cc(C(=O)NC(NC(=NC#N)Nc2cccnc2OC)C(C)(Cl)Cl)c1 (configuration not stated),20 nM,50.1 nM

Compound,IC50 [1],IC50 [2]
COc1ccc(CC(=O)NC(N=C(NC#N)Nc2cccc(C)c2)C(C)(C)C)cc1OC (configuration not stated),39.8 nM,1000 nM
CCCCCC(=O)NC(N=C(NC#N)Nc1ccccc1C)C(C)(C)C (configuration not stated),31.6 nM,794 nM
COc1ccc(CC(=O)NC(NC(=NC#N)Nc2cccnc2OC)C(C)(Cl)Cl)cc1OC (configuration not stated),7.94 nM,31.6 nM
COc1cc(OC)cc(C(=O)NC(N/C(=N/C#N)Nc2cccnc2C)C(C)(Cl)Cl)c1 (configuration not stated),1000 nM,200 nM
CSc1ccc(CC(=O)NC(N=C(NC#N)Nc2ccccc2C)C(C)(C)C)cc1 (configuration not stated),7.94 nM,31.6 nM
Cc1ccccc1N/C(=N\C#N)NC(NC(=O)Cc1ccc(Cl)cc1)C(C)(C)C (configuration not stated),20 nM,63.1 nM
COc1ccc(CC(=O)NC(N=C(NC#N)Nc2cc(Cl)ccc2F)C(C)(C)C)cc1OC (configuration not stated),20 nM,79.4 nM
COc1ccc(CC(=O)NC(N/C(=N/C#N)Nc2cccnc2C)C(C)(C)C)cc1OC (configuration not stated),158 nM,251 nM
COc1ccc(CCCC(=O)NC(N/C(=N/C#N)Nc2cccnc2C)C(C)(C)C)cc1 (configuration not stated),100 nM,50.1 nM
COc1ccc(CCC(=O)NC(N/C(=N/C#N)Nc2ccccc2C)C(C)(C)C)cc1 (configuration not stated),251 nM,398 nM
COc1ccc(CC(=O)NC(N/C(=N/C#N)Nc2cccc(F)c2F)C(C)(C)C)cc1OC (configuration not stated),100 nM,316 nM
Cc1ccccc1N/C(=N\C#N)NC(NC(=O)Cc1ccc2c(c1)OCO2)C(C)(C)C (configuration not stated),39.8 nM,50.1 nM
"COc1ccc(CC(=O)NC(NC(=NC#N)Nc2ccccc2C)C(C)(C)C)cc1OC (single isomer, unassigned; (+))",12.6 nM,63.1 nM
COc1cc(OC)cc(C(=O)NC(N=C(NC#N)Nc2ccccc2C)C(C)(C)C)c1 (configuration not stated),794 nM,2510 nM
CSc1ccc(CC(=O)NC(N=C(NC#N)Nc2cccc3ncccc23)C(C)(C)C)cc1 (configuration not stated),7.94 nM,10 nM
